Assay results published in ChEMBL document CHEMBL1140106, “Blocking estrogen signaling after the hormone: pyrimidine-core inhibitors of estrogen receptor-coactivator binding” (J Med Chem, 2008).

What was measured:
Estrogen receptor beta [1] = molecular target: T1, Estrogen receptor beta (Homo sapiens, UniProt Q92731); assay: Binding affinity to ERbeta assessed as inhibition of fluorescein-labeled nuclear receptor domain of steroid receptor coactivator 3 by TR-FRET assay
[2] = Cytotoxicity against human HEC1 cells assessed as decrease in viable cell count at 20 uM; format: cell-based; details: hec-1, 20 µM
Estrogen receptor [3] = molecular target: T2, Estrogen receptor (Homo sapiens, UniProt P03372); assay: Binding affinity to ERalpha assessed as inhibition of fluorescein-labeled nuclear receptor domain of steroid receptor coactivator 3 by TR-FRET assay
T2 sequence (P03372 whole entry): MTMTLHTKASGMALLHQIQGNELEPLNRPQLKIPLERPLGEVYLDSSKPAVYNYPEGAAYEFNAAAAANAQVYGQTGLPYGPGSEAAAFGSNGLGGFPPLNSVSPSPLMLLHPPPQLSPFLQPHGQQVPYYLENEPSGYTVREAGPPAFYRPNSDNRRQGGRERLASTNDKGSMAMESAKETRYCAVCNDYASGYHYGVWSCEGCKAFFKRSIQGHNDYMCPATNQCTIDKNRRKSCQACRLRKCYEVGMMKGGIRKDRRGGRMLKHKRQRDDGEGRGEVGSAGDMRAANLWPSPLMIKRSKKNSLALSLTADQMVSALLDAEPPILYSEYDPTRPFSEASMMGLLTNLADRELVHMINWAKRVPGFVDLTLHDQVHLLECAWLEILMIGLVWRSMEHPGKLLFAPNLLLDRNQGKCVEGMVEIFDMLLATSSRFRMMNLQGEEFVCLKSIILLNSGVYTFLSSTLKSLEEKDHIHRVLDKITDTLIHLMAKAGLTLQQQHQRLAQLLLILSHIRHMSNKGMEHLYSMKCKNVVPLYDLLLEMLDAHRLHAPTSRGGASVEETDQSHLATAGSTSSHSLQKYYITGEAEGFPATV
How it was run: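 Fluorescein-SRC-3-NRD (50 nM) was then added for 1 h at room temperature in the dark. Buffer: 20 mM Tris pH 7.5, 0.01% NP40, 50 mM NaCl. SRC-1 Box II peptide served as positive control.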

Estrogen receptor [4] = molecular target: T2, Estrogen receptor; assay: Antagonist activity at ERalpha in human HEC1 cells assessed as inhibition of estrogen-induced transcriptional activity after 24 hrs by reporter gene assay; format: functional, cell-based, HEC-1
How it was run: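 HEC-1 cells, which lack endogenous ER, were lipofectin-transfected with full-length ERα vector, 2ERE-luciferase reporter and pCMV β-gal as internal control. After 6 h the medium was changed to 5% charcoal-dextran-treated calf serum with ligands.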

Estrogen receptor beta [5] = molecular target: T1, Estrogen receptor beta; assay: Antagonist activity at ERbeta in human HEC1 cells assessed as inhibition of estrogen-induced transcriptional activity after 24 hrs by reporter gene assay; format: functional, cell-based, HEC-1

T1 sequence (Q92731 whole entry, the tested form may be a part): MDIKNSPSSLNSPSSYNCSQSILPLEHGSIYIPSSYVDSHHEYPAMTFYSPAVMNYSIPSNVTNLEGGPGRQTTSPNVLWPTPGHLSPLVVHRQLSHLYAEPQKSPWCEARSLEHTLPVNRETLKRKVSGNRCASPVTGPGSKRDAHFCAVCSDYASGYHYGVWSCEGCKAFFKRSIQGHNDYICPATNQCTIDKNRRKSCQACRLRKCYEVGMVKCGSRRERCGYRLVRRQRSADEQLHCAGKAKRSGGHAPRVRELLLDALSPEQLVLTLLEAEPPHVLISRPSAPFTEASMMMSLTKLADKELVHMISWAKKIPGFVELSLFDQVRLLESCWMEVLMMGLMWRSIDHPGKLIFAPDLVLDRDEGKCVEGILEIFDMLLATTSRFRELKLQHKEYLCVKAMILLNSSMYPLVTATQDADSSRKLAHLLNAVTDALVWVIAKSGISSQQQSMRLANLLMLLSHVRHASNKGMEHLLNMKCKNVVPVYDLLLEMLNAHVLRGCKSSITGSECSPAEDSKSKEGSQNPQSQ

| Ki (Estrogen receptor beta [1]) [mM] | Ki (Estrogen receptor [3]) [mM] | IC50 (Estrogen receptor [4]) [mM] | IC50 (Estrogen receptor beta [5]) [mM] | SMILES | Activity [2] |
| --- | --- | --- | --- | --- | --- |
| 0.299 |  |  |  | CC(C)CNc1cc(NCC(C)C)nc(NCC(C)C)n1 | Active |
| > 1 | 0.0072 | 0.0097 |  | CC(C)CCc1cc(NCC(C)C)nc(N(C)CC(C)C)n1 |  |
| > 1 | > 1 | > 1 |  | CC(C)COc1cc(/C=C/c2ccccc2)nc(OCC(C)C)n1 |  |
| > 1 | > 1 | > 1 |  | CC(C)CNc1cc(/C=C/c2ccccc2)nc(NCc2cccc3ccccc23)n1 |  |
| > 1 | 0.0025 | 0.0021 |  | CC(C)CNc1cc(CCc2cccc3ccccc23)nc(NCC(C)C)n1 |  |
| > 1 | > 1 | > 1 |  | CC(C)COc1cc(OCC(C)C)nc(OCC(C)C)n1 |  |
| > 1 | > 1 | > 1 |  | CC(C)CCc1nc(NCc2cccc3ccccc23)cc(NCC(C)C)n1 |  |
| > 1 | > 1 | > 1 |  | CC(C)COc1cc(CCc2ccccc2)nc(OCC(C)C)n1 |  |
| > 1 | 0.0017 | 0.0019 |  | CC(C)CNc1nc(CCc2ccccc2)cc(NCc2ccccc2)n1 |  |
| > 1 | > 1 | > 1 |  | CC(C)CNc1nc(CCc2cccc3ccccc23)cc(N(CC(C)C)C(=O)OC(C)(C)C)n1 |  |
| > 1 | > 1 |  |  | CC(C)CCc1cc(CCC(C)C)nc(NCc2cccc3ccccc23)n1 |  |
| > 1 | > 1 |  |  | CC(C)CNc1cc(CCc2cccc3ccccc23)nc(N(C)CC(C)C)n1 |  |
| > 1 | > 1 | > 1 |  | CC(C)CNc1cc(CCc2ccccc2)nc(NCc2cccc3ccccc23)n1 |  |
| > 1 | > 1 |  |  | CC(C)CNc1cc(CCc2ccccc2)nc(N(C)CC(C)C)n1 |  |
| > 1 | > 1 | > 1 |  | CC(C)CNc1nc(CCc2ccccc2)cc(CCc2ccccc2)n1 |  |
| > 1 | 0.0041 | 0.0083 |  | CC(C)CCc1cc(NCc2ccccc2)nc(NCc2ccccc2)n1 |  |
| > 1 | > 1 |  |  | CC(C)CCc1cc(NCC(C)C)nc(SCC(C)C)n1 |  |
| > 1 | > 1 |  |  | CC(C)CNc1cc(OCC(C)C)nc(NCC(C)C)n1 |  |
| > 1 | 0.0079 | 0.0018 |  | CC(C)CCc1cc(NCC(C)C)nc(NCc2ccccc2)n1 | Active |
| > 1 | > 1 |  |  | CC(C)CNc1cc(S(=O)(=O)CC(C)C)nc(NCC(C)C)n1 |  |

| Ki (Estrogen receptor beta [1]) [mM] | Ki (Estrogen receptor [3]) [mM] | IC50 (Estrogen receptor [4]) [mM] | IC50 (Estrogen receptor beta [5]) [mM] | SMILES | Activity [2] |
| --- | --- | --- | --- | --- | --- |
| > 1 | > 1 |  |  | CC(C)CCc1cc(OCC(C)C)nc(OCC(C)C)n1 |  |
| > 1 | > 1 |  |  | CC(C)CNc1cc(CCc2cccc3ccccc23)nc(NCc2cccc3ccccc23)n1 |  |
| > 1 |  |  | > 1 | CC(C)CCc1cc(NCC(C)C)nc(NCC(C)C)n1 |  |
| > 1 |  | > 1 |  | CC(C)CSc1cc(SCC(C)C)nc(SCC(C)C)n1 |  |
| > 1 | > 1 | 0.012 |  | CC(C)CNc1cc(/C=C/c2ccccc2)nc(NCc2ccccc2)n1 | Active |
| > 1 | 0.016 | 0.0098 |  | CC(C)CNc1nc(/C=C/c2ccccc2)cc(NCc2ccccc2)n1 |  |
| > 1 | > 1 |  |  | CC(C)CN(C)c1cc(/C=C/c2ccccc2)nc(N(C)CC(C)C)n1 |  |
| > 1 | 0.0058 | 0.0058 |  | CC(C)CCc1cc(NCc2ccccc2)nc(NCC(C)C)n1 |  |
| > 1 | > 1 | > 1 |  | CC(C)CCc1cc(CCC(C)C)nc(NCc2ccccc2)n1 |  |
| > 1 | > 1 |  |  | CC(C)CCc1cc(N(C)CC(C)C)nc(NCC(C)C)n1 |  |
| > 1 | > 1 |  |  | CC(C)CNc1cc(/C=C/c2ccccc2)nc(N(C)CC(C)C)n1 |  |
| > 1 | > 1 |  |  | CC(C)CNc1cc(NCC(C)C)nc(CCc2cccc3ccccc23)n1 |  |
| > 1 | > 1 | > 1 |  | CC(C)CNc1nc(/C=C/c2ccccc2)cc(N(C)CC(C)C)n1 |  |
| > 1 | > 1 |  |  | CC(C)CN(C)c1cc(CCc2ccccc2)nc(N(C)CC(C)C)n1 |  |
| > 1 | > 1 |  |  | CC(C)CCc1cc(N(Cc2ccccc2)C(=O)OC(C)(C)C)nc(NCC(C)C)n1 |  |
| > 1 | > 1 |  |  | CC(C)CCc1nc(NCc2ccccc2)cc(NCC(C)C)n1 |  |
| > 1 | > 1 |  |  | CC(C)CCc1cc(CCC(C)C)nc(NCC(C)C)n1 |  |
| > 1 | > 1 |  |  | CC(C)CNc1nc(CCc2ccccc2)cc(NCc2cccc3ccccc23)n1 |  |
| > 1 | > 1 | 0.0069 |  | CC(C)CCc1cc(NCC(C)C)nc(OCC(C)C)n1 | Active |

The remaining lines, values behind:

| SMILES | Ki (Estrogen receptor beta [1]) [mM] | Ki (Estrogen receptor [3]) [mM] | IC50 (Estrogen receptor [4]) [mM] | IC50 (Estrogen receptor beta [5]) [mM] | Activity [2] |
| --- | --- | --- | --- | --- | --- |
| CC(C)CCc1cc(NCc2cccc3ccccc23)nc(NCc2ccccc2)n1 | > 1 | > 1 | > 1 |  |  |
| C(=C\c1cc(NCc2ccccc2)nc(NCc2ccccc2)n1)/c1ccccc1 | > 1 | > 1 | > 1 |  |  |
| C(=C\c1cc(OCc2ccccc2)nc(OCc2ccccc2)n1)/c1ccccc1 | > 1 | > 1 | > 1 |  |  |
| c1ccc(CCc2cc(NCc3cccc4ccccc34)nc(NCc3ccccc3)n2)cc1 | > 1 | > 1 | > 1 |  |  |
| c1ccc(CCc2cc(OCc3ccccc3)nc(OCc3ccccc3)n2)cc1 | > 1 | > 1 | > 1 |  |  |
| CC(C)CCc1cc(SCc2ccccc2)nc(SCc2ccccc2)n1 | > 1 | > 1 |  |  |  |
| CC(C)CCc1cc(OCc2ccccc2)nc(OCc2ccccc2)n1 | > 1 | > 1 | > 1 |  |  |
| c1ccc(CNc2cc(CCc3cccc4ccccc34)nc(NCc3ccccc3)n2)cc1 | > 1 | > 1 |  |  |  |
| c1ccc(CCc2cc(NCc3cccc4ccccc34)nc(NCc3cccc4ccccc34)n2)cc1 | > 1 | > 1 | > 1 |  |  |
| C(=C\c1cc(/C=C/c2ccccc2)nc(NCc2ccccc2)n1)/c1ccccc1 | > 1 | > 1 | > 1 |  |  |
| C(=C\c1cc(NCc2cccc3ccccc23)nc(NCc2cccc3ccccc23)n1)/c1ccccc1 | > 1 | > 1 |  |  |  |
| c1ccc(CSc2cc(SCc3ccccc3)nc(SCc3ccccc3)n2)cc1 | > 1 | > 1 | > 1 |  |  |
| CC(C)CCc1cc(NCc2ccccc2)nc(NCc2cccc3ccccc23)n1 | > 1 | > 1 | > 1 |  |  |
| O=S(=O)(Cc1ccccc1)c1cc(CCc2ccccc2)nc(S(=O)(=O)Cc2ccccc2)n1 | > 1 | > 1 |  |  |  |
| C(=C\c1cc(NCc2ccccc2)nc(NCc2cccc3ccccc23)n1)/c1ccccc1 | > 1 | > 1 |  |  |  |
| CC(C)(C)OC(=O)N(Cc1cccc2ccccc12)c1cc(/C=C/c2ccccc2)nc(NCc2cccc3ccccc23)n1 | > 1 | > 1 |  |  |  |
| CC(C)CCc1cc(NCc2cccc3ccccc23)nc(NCc2cccc3ccccc23)n1 | > 1 | > 1 | > 1 |  |  |
| c1ccc(CCc2cc(CCc3ccccc3)nc(NCc3ccccc3)n2)cc1 | > 1 | > 1 |  |  |  |
| c1ccc(CNc2cc(CCc3cccc4ccccc34)nc(NCc3cccc4ccccc34)n2)cc1 | > 1 | > 1 |  |  |  |
| c1ccc(COc2cc(OCc3ccccc3)nc(OCc3ccccc3)n2)cc1 | > 1 | > 1 | > 1 |  |  |
| CC(C)CNc1nc(/C=C/c2ccccc2)cc(/C=C/c2ccccc2)n1 | > 1 | > 1 | > 1 |  |  |
| CC(C)CNc1nc(CCc2cccc3ccccc23)cc(N(Cc2cccc3ccccc23)C(=O)OC(C)(C)C)n1 | > 1 | > 1 |  |  |  |
| CC(C)CN(C(=O)OC(C)(C)C)c1cc(CCc2cccc3ccccc23)nc(NCc2ccccc2)n1 | > 1 | > 1 |  |  |  |
| c1ccc2c(CCc3cc(NCc4cccc5ccccc45)nc(NCc4cccc5ccccc45)n3)cccc2c1 | > 1 | > 1 | > 1 |  |  |
| c1ccc(CCc2cc(SCc3ccccc3)nc(SCc3ccccc3)n2)cc1 | > 1 | > 1 |  |  |  |
| CC(C)(C)OC(=O)N(Cc1cccc2ccccc12)c1cc(CCc2cccc3ccccc23)nc(NCc2ccccc2)n1 | > 1 | > 1 |  |  |  |
| CC(C)(C)OC(=O)N(Cc1cccc2ccccc12)c1cc(CCc2ccccc2)nc(NCc2cccc3ccccc23)n1 | > 1 | > 1 | > 1 |  |  |
| c1ccc(CCc2cc(CCc3ccccc3)nc(NCc3cccc4ccccc34)n2)cc1 | > 1 | > 1 | > 1 |  |  |
